Source: PubChem (several laboratories)
Sampled rows, rich in hits. Any-hit rate of the full collection: about 10%.
PMI act – phosphomannose isomerase (human) activation; P34949; purified human PMI, coupled resazurin fluorescence, 20 min; stronger effect = higher value; 1 = vehicle control, 0 substrate-free wells; activation factor at 20 µM; 190,000 compounds, 0.005% hits;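 active = activation factor of 2 or more at 20 µM, relative to plate controls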
Target sequence (P34949 whole entry, looked up): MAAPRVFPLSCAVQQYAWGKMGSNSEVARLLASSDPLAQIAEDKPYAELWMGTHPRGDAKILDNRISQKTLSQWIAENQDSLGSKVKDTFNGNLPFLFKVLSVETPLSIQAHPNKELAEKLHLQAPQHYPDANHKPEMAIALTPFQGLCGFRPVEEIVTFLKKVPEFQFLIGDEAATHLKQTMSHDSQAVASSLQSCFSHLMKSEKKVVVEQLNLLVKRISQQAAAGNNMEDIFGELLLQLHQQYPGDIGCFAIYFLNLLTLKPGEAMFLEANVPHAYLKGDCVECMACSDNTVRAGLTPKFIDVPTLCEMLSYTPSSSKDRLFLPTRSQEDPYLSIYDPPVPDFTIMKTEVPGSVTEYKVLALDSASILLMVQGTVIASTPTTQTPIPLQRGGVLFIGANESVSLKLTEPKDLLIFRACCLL
Lmaj promast – reduces viability of Leishmania major promastigotes; resazurin fluorescence viability; inhibition, % at 10 µM; 200,000 compounds, 9% hits; in the data active = inhibition above about 50%;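 note: promastigotes grown with compound for 44 hours at 28 °C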
WT yeast gro inh – growth inhibition of WT yeast, mitochondrial fusion screen; mitochondrial fusion phenotypic screen, WT strain; inhibition, % at 10 µM; 190,000 compounds, 2.1% hits; in the data active = inhibition above about 58%; tested in S. cerevisiae
PMI act satM6P – activators of human phosphomannose isomerase at near-saturating mannose 6-phosphate; activation factor at 20 µM; 190,000 compounds, 0.34% hits; AID 1216; coupled PMI enzyme assay, resazurin fluorescence, 20 min; stronger effect = higher value; 1 = untreated enzyme, 0 = substrate-free blank;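 active = activation factor of 2 or more at 20 µM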
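Test system: human phosphomannose isomerase with PGI, G6PDH, diaphorase coupling enzymes; amount: 15 ng/mL PMI; incubation: enzyme reaction with compound 20 min at room temperature; technique: resorufin fluorescence (Ex 544/Em 590 nm) from resazurin via diaphorase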
Diaph act CS – diaphorase activation or chemical reduction counter-screen; Diaphorase/resazurin coupled assay, resorufin fluorescence, 16 min; stronger effect = higher value; 1 = vehicle wells, 0 = NADH-free wells; AID 1229; 190,000 compounds, 0.005% hits; activation factor at 20 µM;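 active = diaphorase activity raised at least twofold by the compound at 20 µM; inactive = activation factor below 2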
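Measured by – red resorufin fluorescence at 544/590 nm excitation/emission · Test system – Clostridium kluyveri diaphorase, purified enzyme · Incubation – reaction time 16 min, room temperature · Buffer or medium – 50 mM HEPES pH 7.4 with 4.542 mM MgCl2, 0.005% Tween 20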
An asterisk follows results filed as active; · = no result given.

SMILES	PMI act	Lmaj promast	WT yeast gro inh	PMI act satM6P	Diaph act CS
O=C(Nc1ccccc1)c1cc([N+](=O)[O-])ccc1NCc1cccnc1	0.9	9	9	1	1
Cc1ccc(Cn2cccc(NC(=O)NC3CCCCC3)c2=O)cc1	1	86*	7	0.8	0.9
O=C1CSC(c2ccc([N+](=O)[O-])cc2)N1CCN1CCCCC1 (centres undefined)	1	86*	-2	0.9	0.9
O=C(C(=O)N1CC=C(c2ccccc2)CC1)c1c[nH]c2ccccc12	0.7	-6	39	0.8	0.8
CCC(=O)NNc1ccc(Br)cc1	2*	20	69*	2.8*	1
CCOC(=O)Cn1c2c(c(=N)c3c1CCC3)CCCC2	1.1	18	7	1	0.9
CC1(C)CC(=O)C=C(NNC(=O)OC(C)(C)C)C1	1	-9	1	0.9	0.9
CC(=O)NC(C)C(=O)OCC(=O)c1ccc(-c2ccccc2)cc1 (centres undefined)	1	-14	5	0.9	0.8
CCNC(=S)Nc1scc(-c2ccccc2)c1C(=O)OCC	0.7	25	37	0.5	0.7
CCc1nc(C)cn1S(=O)(=O)c1cc(Cl)c(OC)cc1Cl	0.9	43	-5	0.9	0.9
O=C(CN1CCN(c2ccccn2)CC1)N1c2ccccc2Sc2ccc(C(F)(F)F)cc21	1	68*	66*	1	0.7
CCCOCC(O)CCc1n[nH]c(=S)n1-c1ccccc1 (centres undefined)	1	-2	-6	1	0.9
CCOc1cnn(Cc2ccccc2)c(=O)c1SCc1ccccc1	1.1	18	19	1	0.9
CCCCN=c1sc(C(=O)OC)cc(=O)n1CCCC	1	5	4	1	1
CCOC(=O)C1(C)NC(c2ccccc2F)C2C(=O)N(CC)C(=O)C21 (centres undefined)	1	-5	-14	1.1	1
CCOP(=O)(c1ccccc1)C(O)c1ccc(Br)cc1 (centres undefined)	1.1	-6	-4	1	0.9
N#Cc1nc(-c2ccccc2)oc1NCCN1CCCCC1	1	87*	13	1	1
O=C(N/N=C/c1cccc(O)c1)c1csc2ccccc12	0.7	69*	0	0.8	0.8
COc1ccc(NC(=O)N(C2CCCCC2)C(C)c2cccnc2)c(OC)c1 (centres undefined)	0.9	82*	15	0.9	0.8
CCOC(=O)c1cc(=O)cc(C(=O)OCC)o1	1.1	95*	-16	1	0.9
COc1cccc(CN(c2ccc3c(c2)CCC3)S(=O)(=O)c2ccc(-n3cnnn3)c(OC)c2)c1	0.9	66*	2	1	0.9
O=C(C1CCC1)N1CCC(O)(c2cccc(F)c2)CC1	1	-10	5	1	0.9
CCOC(=O)c1c(NC(=O)CN2CCCCC2)sc(CN(C)C)c1-c1ccccc1	0.9	52*	28	1	0.9
CC(O)(C#CCN1CCCCC1)c1ccccc1 (centres undefined)	1	24	11	1.1	1
COc1ccc([C@@H]2Sc3ccccc3N(CCN(C)C)C(=O)[C@@H]2OC(C)=O)cc1	1.2	-1	-11	1.1	1
CCOC(=O)CC1C(=O)NCCN1C(=S)Nc1ccccc1 (centres undefined)	0.9	57*	-12	0.8	0.8
Cc1ccsc1C(=O)N1CCCC(CCC(=O)NCc2ccccc2F)C1 (centres undefined)	1	1	-1	1	1
Cc1ccc(C2CC(c3cccs3)=NN2S(=O)(=O)c2ccc(C)cc2)cc1 (centres undefined)	0.8	13	61*	0.9	0.9
CCN1CCCC1CNC(=O)c1cn(CC)c2ccc(S(=O)(=O)N3CCCCCC3)cc2c1=O (centres undefined)	0.8	6	14	0.8	0.7
COc1ccc(CC(=O)O/N=C(\N)Cc2ccc(OC)c(OC)c2)cc1	0.9	92*	·	0.9	1
